Test results: ChEMBL document CHEMBL3421608, “Discovery and optimization of a novel series of Dyrk1B kinase inhibitors to explore a MEK resistance hypothesis” (J Med Chem, 2015)
≈ marks a conversion by molar mass, not a printed value. Calls of active or inactive are those of the source. The rule behind the calls is not given here.

Columns and labels:
[1] = molecular target: T1, Dual specificity tyrosine-phosphorylation-regulated kinase 1B (Homo sapiens, UniProt Q9Y463); assay: Inhibition of recombinant Dyrk1B (unknown origin) using FITC-Asp-His-Thr-Gly-Phe-Leu-Thr-Glu-Tyr-Val-Ala-Thr-Arg-NH2 as substrate after 60 mins
T1 sequence (Q9Y463 whole entry): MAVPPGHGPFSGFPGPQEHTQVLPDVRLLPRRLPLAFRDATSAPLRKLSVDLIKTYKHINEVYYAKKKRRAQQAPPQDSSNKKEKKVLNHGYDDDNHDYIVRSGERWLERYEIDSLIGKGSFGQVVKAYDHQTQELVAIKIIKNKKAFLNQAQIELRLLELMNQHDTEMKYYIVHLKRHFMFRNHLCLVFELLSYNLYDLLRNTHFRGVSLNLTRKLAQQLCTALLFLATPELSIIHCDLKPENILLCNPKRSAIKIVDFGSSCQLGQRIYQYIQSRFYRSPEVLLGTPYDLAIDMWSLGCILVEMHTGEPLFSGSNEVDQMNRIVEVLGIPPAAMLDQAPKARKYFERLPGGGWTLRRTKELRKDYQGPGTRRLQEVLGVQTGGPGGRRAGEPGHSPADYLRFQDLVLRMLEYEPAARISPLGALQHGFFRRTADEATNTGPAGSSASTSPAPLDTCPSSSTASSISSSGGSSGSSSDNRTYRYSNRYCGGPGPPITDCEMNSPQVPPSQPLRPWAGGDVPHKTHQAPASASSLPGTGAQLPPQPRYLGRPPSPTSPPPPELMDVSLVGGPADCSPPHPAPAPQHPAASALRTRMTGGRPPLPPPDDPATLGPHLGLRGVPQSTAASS

[2] = molecular target: Insulin-like growth factor 1 receptor (Homo sapiens, UniProt P08069); assay: Inhibition of human recombinant N-terminal His6-tagged IGF-1R using fluorescence substrate after 80 mins by caliper off-chip incubation mobility shift assay
Sequence of Insulin-like growth factor 1 receptor (P08069 31-736 limits assumed): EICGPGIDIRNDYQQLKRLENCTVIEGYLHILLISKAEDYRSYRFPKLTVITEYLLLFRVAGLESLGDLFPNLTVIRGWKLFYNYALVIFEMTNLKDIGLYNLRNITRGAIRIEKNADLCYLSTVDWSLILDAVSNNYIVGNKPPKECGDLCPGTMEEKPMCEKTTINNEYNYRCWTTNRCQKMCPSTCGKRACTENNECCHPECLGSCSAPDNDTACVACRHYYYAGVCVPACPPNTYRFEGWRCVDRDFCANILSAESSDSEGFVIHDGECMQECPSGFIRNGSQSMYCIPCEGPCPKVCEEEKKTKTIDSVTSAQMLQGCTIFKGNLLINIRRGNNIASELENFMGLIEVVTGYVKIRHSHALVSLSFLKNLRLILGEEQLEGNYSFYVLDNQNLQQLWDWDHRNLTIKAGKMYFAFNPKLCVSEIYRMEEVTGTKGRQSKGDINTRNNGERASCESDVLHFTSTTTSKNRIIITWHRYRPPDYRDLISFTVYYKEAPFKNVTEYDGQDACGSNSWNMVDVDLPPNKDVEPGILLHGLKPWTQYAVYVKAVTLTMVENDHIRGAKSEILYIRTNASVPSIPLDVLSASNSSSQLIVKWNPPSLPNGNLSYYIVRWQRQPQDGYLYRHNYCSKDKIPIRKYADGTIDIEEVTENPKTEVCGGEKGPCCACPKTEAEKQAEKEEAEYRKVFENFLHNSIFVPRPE
Sequence of Insulin-like growth factor 1 receptor (P08069 741-1367 limits assumed): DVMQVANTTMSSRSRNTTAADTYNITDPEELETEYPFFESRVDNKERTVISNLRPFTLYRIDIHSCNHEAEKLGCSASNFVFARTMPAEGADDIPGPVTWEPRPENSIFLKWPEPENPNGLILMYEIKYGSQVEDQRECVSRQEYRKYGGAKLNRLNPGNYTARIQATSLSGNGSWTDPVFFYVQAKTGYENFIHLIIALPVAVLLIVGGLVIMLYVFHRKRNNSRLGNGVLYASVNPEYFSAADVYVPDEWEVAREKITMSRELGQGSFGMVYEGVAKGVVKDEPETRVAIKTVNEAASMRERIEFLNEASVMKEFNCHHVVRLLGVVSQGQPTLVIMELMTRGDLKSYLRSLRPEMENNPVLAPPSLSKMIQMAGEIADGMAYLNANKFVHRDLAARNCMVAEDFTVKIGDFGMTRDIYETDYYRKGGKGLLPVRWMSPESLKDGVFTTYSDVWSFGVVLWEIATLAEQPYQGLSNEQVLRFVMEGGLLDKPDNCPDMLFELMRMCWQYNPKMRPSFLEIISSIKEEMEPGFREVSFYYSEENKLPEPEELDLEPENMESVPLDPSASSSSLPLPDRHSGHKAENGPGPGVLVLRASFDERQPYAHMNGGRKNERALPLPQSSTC

[3] = molecular target: Cyclin-dependent kinase 2 (Homo sapiens, UniProt P24941); assay: Inhibition of human recombinant full length C-terminal His6-tagged CDK2 expressed in baculovirus infected Sf21 insect cells using fluorescence substrate after 60 mins by caliper off-chip incubation mobility shift assay
[4] = Intrinsic clearance in Wistar Han rat hepatocytes assessed per 10^6 cells; format: ADME, cell-based, Hepatocyte; conditions: read-out: CLH
Procedure, shortened: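 Intrinsic clearance in Wistar Han rat hepatocytes, expressed as μL/min/1 × 10⁶ cells.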

[5] = Clearance in Wistar Han rat plasma at 2 umol/kg; format: ADME, cell-free
[6] = molecular target: T1, Dual specificity tyrosine-phosphorylation-regulated kinase 1B; assay: Inhibition of human full length C-terminal c-Myc tagged Dyrk1B phosphorylation overexpressed in monkey COS1 cells after 5 hrs by ELISA; format: cell-based, COS-1
[7] = molecular target: Dual specificity tyrosine-phosphorylation-regulated kinase 1A (Homo sapiens) (UniProt Q13627); assay: Inhibition of Dyrk1A (unknown origin) at 1 uM
Procedure, shortened: (§1)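 Kinase panel of 124 kinases; single test concentration of 1 μM.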

[8] = molecular target: T2, Dual specificity tyrosine-phosphorylation-regulated kinase 2 (Homo sapiens) (UniProt Q92630); assay: Inhibition of Dyrk2 (unknown origin) at 1 uM; procedure, shortened: as §1
T2 sequence (whole entry): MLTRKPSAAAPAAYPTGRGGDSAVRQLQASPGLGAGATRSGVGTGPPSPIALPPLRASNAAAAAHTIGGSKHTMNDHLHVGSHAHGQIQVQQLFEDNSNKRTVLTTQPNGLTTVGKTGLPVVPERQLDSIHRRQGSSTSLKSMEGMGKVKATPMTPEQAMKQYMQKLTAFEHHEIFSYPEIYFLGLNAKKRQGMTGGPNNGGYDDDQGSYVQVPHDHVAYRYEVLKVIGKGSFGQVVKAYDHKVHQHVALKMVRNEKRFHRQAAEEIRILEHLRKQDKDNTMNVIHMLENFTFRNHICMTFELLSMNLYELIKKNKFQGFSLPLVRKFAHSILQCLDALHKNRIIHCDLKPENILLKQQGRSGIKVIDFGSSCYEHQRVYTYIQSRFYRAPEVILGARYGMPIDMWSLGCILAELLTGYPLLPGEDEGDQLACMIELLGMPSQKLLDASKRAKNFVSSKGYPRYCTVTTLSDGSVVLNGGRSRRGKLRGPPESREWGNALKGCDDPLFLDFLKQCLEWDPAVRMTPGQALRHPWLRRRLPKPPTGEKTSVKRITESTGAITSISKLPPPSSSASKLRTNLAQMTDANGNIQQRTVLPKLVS

[9] = molecular target: T3, Dual specificity tyrosine-phosphorylation-regulated kinase 3 (Homo sapiens) (UniProt O43781); assay: Inhibition of Dyrk3 (unknown origin) at 1 uM; procedure, shortened: as §1
T3 sequence (whole entry): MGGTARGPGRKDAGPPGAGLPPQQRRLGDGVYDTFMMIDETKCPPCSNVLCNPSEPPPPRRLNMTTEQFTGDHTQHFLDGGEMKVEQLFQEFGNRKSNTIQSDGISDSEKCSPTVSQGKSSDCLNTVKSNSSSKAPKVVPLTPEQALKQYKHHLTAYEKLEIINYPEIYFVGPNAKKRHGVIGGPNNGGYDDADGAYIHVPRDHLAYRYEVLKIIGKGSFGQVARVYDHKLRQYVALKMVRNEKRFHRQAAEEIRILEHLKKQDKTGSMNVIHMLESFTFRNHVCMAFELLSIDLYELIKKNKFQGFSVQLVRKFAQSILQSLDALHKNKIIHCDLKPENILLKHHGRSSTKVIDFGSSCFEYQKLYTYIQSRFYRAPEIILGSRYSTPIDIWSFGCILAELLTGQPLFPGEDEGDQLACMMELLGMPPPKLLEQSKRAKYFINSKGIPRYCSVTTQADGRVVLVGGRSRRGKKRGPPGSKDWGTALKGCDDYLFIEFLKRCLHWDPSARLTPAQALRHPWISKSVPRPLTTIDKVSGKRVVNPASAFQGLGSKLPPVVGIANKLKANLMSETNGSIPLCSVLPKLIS

[10] = tested on: A-375; assay: Cytotoxicity against human A375 cells at 1.33 uM after 72 hrs by calcein green AM/propidium iodide staining-based assay in presence of AZD6244 relative to control; format: functional, cell-based
Procedure, shortened: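 A375 melanoma cells treated with AZD6244 with or without Dyrk1B inhibitor at 1.33 μM for 72 h. Viability by calcein green AM and propidium iodide staining; percentage of dead cells is mean and SEM of at least two separate experiments.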

[11] = Oral bioavailability in Wistar Han rat at 3 umol/kg; format: ADME, organism-based; conditions: in vivo
[12] = Aqueous solubility of the compound at pH 7.4; format: physicochemical; conditions: buffer
[13] = molecular target: T4, Dual specificity protein kinase TTK (Homo sapiens, UniProt P33981); assay: Inhibition of human wild-type TTK (514 to 795) expressed in insect sf9 cells
T4 sequence (P33981 whole entry): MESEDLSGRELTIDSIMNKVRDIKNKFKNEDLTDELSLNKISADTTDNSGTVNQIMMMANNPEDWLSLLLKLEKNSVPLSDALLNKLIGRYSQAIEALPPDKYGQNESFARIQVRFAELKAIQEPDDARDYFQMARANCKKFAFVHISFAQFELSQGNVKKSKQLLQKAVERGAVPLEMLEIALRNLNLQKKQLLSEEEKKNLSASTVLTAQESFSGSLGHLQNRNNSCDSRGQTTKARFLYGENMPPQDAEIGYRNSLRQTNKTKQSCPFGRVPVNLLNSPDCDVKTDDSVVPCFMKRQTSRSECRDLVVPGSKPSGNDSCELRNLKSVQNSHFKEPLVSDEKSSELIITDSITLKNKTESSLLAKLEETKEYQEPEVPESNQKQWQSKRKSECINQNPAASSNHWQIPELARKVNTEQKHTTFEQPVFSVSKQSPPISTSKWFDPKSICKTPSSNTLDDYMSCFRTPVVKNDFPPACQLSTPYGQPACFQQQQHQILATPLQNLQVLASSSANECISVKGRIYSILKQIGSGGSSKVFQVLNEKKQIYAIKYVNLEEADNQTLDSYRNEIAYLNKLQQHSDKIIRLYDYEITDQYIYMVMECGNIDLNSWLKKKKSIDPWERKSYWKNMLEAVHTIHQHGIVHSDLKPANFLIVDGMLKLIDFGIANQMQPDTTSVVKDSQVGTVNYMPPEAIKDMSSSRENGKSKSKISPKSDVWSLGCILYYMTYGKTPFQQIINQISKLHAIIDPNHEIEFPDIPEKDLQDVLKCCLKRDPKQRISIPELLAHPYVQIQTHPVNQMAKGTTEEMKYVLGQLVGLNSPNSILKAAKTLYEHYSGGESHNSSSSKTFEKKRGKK

[14] = molecular target: T5, Dual specificity tyrosine-phosphorylation-regulated kinase 2 (Homo sapiens, UniProt Q92630); assay: Inhibition of GST-tagged Dyrk2 (unknown origin) expressed in Escherichia coli using [33P]ATP[gammaP]/DYRKtide as substrate after 5 mins by liquid scintillation counting analysis
T5 sequence (Q92630 whole entry): T2 sequence (whole entry)

[15] = molecular target: T6, Dual specificity tyrosine-phosphorylation-regulated kinase 4 (Homo sapiens, UniProt Q9NR20); assay: Inhibition of GST-tagged Dyrk4 (unknown origin) expressed in Escherichia coli using [33P]ATP[gammaP]/DYRKtide as substrate after 5 mins by liquid scintillation counting analysis
T6 sequence (Q9NR20 whole entry): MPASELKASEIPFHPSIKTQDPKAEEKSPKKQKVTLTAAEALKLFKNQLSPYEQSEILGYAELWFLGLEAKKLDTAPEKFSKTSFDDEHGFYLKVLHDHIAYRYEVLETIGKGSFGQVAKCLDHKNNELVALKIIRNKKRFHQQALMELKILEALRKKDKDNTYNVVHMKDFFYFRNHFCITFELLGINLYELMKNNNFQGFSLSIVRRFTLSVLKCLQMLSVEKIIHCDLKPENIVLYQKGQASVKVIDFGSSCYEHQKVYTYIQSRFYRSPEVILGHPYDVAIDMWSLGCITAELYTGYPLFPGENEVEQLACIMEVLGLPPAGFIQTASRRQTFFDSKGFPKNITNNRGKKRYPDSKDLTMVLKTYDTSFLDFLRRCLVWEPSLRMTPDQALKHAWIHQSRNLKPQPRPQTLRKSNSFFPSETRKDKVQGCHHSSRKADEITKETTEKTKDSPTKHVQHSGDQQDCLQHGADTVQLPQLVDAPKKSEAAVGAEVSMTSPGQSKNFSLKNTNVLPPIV

[16] = Clearance in Wistar Han rat blood at 2 umol/kg; format: ADME, tissue-based; conditions: whole blood
[17] = organism: Homo sapiens; assay: Selectivity ratio of IC50 for human recombinant N-terminal His6-tagged IGF-1R to IC50 for recombinant Dyrk1B (unknown origin)

Structure (SMILES) | IC50 [1] [nM] | IC50 [2] [nM] | IC50 [3] [nM] | hepatocyte CLint [4] [µL/min/1e6 cells] | clearance [5] [mL/min/kg] | IC50 [6] [nM] | other results
COc1cc(N2CCN(C(C)=O)CC2)ccc1Nc1nccc(-c2c[nH]c3cnccc23)n1 | 9 | 965 | 2000 | < 1 | 137 |  | 
COc1cc(N2CCN(C)CC2)ccc1Nc1nccc(-c2c[nH]c3cnccc23)n1 | 4 | 1490 | 1820 | 21 |  | 85 | inhibition [7]: 90%; inhibition [8]: 92%; inhibition [9]: 83%
Cc1nccc(-c2c[nH]c3cnccc23)n1 | 17 | > 100000 | 38400 |  |  | 3070 | 
c1cc2c(-c3ccnc4[nH]ccc34)c[nH]c2cn1 | 3 | 7990 | 314 |  |  | 378 | 
COc1cc(N2CCN(C)CC2)ccc1Nc1cc(-c2c[nH]c3cnccc23)ncn1 | 1 | 34100 | 12300 | 11 | 375 | 282 | 
C(=C\c1nccc(-c2c[nH]c3cnccc23)n1)/c1ccccc1 | 7 | 46900 | 5180 |  |  | 192 | Activity [10]: inactive
CS(=O)(=O)c1ccc(-c2nccc(-c3c[nH]c4cnccc34)n2)cc1 | 21 | > 100000 | 16900 | 129 |  | 898 | bioavailability [11]: 0%
COc1cc(N2CCN(C(C)=O)CC2)ccc1Nc1cc(-c2cn(C)c3cnccc23)ncn1 | 34 | > 100000 | 14800 | 11 | 16 |  | bioavailability [11]: 5%; solubility [12]: 53 µM (≈ 24.2 µg/mL)
Cc1nccc(-c2cn(Cc3ccccc3)c3cnccc23)n1 | 7 | > 100000 | 56700 |  |  | 194 | Activity [10]: inactive
COc1cc(OC2CCN(C)CC2)ccc1Nc1nccc(-c2c[nH]c3cnccc23)n1 | 140 | 3300 |  |  |  |  | IC50 [13]: 20 nM
Cc1nccc2c(-c3ccnc(-c4ccc(S(C)(=O)=O)cc4)n3)c[nH]c12 | 14 | > 29000 | > 100000 | 9 | 24 | 2120 | bioavailability [11]: 4%
COc1ccc2c(c1)[nH]c1c(C)nccc12 [HARMINE] |  |  |  |  |  |  | IC50 [14]: 2000 nM; IC50 [15]: 74000 nM
COc1cc(N2CCN(C)CC2)ccc1Nc1nccc(-c2cn(C)c3c(C)nccc23)n1 | 9 | 3170 | 13700 | 6 | 24 | 168 | bioavailability [11]: 14%; solubility [12]: 4 µM (≈ 1.77 µg/mL)
CN1CCN(c2ccc(Nc3cc(-c4c[nH]c5cnccc45)ncn3)cc2)CC1 | 2 | > 100000 | 577 | 13 | 179 | 453 | 
COc1cc(N2CCN(C(C)=O)CC2)ccc1Nc1cc(-c2c[nH]c3cnccc23)ncn1 | 16 | 40500 | 14100 | 9 | 239 |  | 
COc1cc(N2CCN(C)CC2)ccc1Nc1nccc(-c2c[nH]c3c(C)nccc23)n1 | 5 | 51 | 17400 | < 5 | 38 | 83 | bioavailability [11]: 0%
CN1CCN(c2ccc(Nc3cc(-c4c[nH]c5ccccc45)ncn3)cc2)CC1 | 85 | 2410 | 33200 | 49 |  | 9960 | clearance [16]: 42 mL/min/kg; bioavailability [11]: 13%; Ratio IC50 [17]: 28
O=C(NC1CCCC1)c1ccc(-c2nccc(-c3c[nH]c4cnccc34)n2)cc1 | 98 | 67700 | 45900 | 32 |  |  | 
CN1CCN(c2ccc(Nc3ncc(Cl)c(-c4c[nH]c5cnccc45)n3)cc2)CC1 | 25 | 30 | 20 |  |  |  | 
COc1cc(N2CCN(C)CC2)ccc1Nc1nccc(-c2c[nH]c3cnc(C)cc23)n1 | 4 | 72 | 10500 | 6 |  |  | 
O=C(NC1CCCC1)c1ccc(-c2cc(-c3cc4c([nH]3)CCNC4=O)ccn2)cc1 | 43 |  |  |  |  |  | 
